The entries come from a sample that favours hits as a whole.
TLR4-MyD88 BLA: inhibitors of TLR4-MyD88 association in cells, primary screen, cell-based, HeLa CL3-4, BLA complementation, FRET ratio; Toll-like receptor 4 (Homo sapiens) + Myeloid differentiation primary response protein …; inhibition, % at 8.4 µM; HeLa CL3-4 TLR4/MyD88 BLA complementation; 200,000 compounds, 0.18% hits; in the data active means inhibition above about 25%;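 further: 0% = vehicle and 100% = reference inhibitor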
NOD2 RIPK2 PPI: NOD2-RIPK2 binding disruptors in cells, primary screen, fluorescence, CHO cells, BLA complementation | Receptor-interacting serine/threonine-protein kinase 2 (Homo sapiens), O43353 | inhibition, % at 4.98 µM | 360,000 compounds, 0.38% hits | AID 624267, 2012 | CCF4 ratio; in the data active means inhibition above about 21%;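 further: 0% = vehicle only and 100% = reference blocker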
Target sequence (O43353 whole entry, looked up): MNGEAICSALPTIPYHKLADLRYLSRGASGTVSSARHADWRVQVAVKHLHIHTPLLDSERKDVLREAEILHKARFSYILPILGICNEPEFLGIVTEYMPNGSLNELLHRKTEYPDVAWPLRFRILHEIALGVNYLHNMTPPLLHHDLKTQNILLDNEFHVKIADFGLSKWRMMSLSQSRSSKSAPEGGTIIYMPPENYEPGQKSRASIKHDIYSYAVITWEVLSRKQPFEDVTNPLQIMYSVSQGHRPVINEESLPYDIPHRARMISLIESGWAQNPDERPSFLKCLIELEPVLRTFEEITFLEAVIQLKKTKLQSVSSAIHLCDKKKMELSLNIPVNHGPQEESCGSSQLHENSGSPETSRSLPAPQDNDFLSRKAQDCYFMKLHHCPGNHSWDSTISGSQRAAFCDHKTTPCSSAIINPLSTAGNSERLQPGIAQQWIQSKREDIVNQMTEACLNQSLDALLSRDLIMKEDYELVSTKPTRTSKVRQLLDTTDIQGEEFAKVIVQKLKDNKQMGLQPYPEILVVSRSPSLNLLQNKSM
TLR9-MyD88 inh: inhibitors of TLR9-MyD88 association in cells, primary screen, cell-based, CHO, BLA complementation, fluorescence | 340,000 compounds, 0.21% hits | CCF4 FRET ratio | AID 504734, 2011 | Toll-like receptor 9 (Homo sapiens) + Myeloid differentiation primary response protein … | inhibition, % at 4.98 µM;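 active means inhibition above the mean over all tested compounds plus 3 SD, cut at about 21% in these data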;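 further: 0% = DMSO only wells and 100% = clavulanate BLA inhibitor control wells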
CHOP inh: inhibitors of CHOP promoter induction, primary screen, cell-based, unfolded protein response, luciferase reporter. CHO-K1 CHOP-promoter luciferase, tunicamycin-induced, 15-18 h. inhibition, % at 10 µM. 220,000 compounds, 3.8% hits. AID 2732, 2010;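 active means compounds that reduced the stress-induced luciferase reporter signal by more than about 70% of percent inhibition, limit read from the data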;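 further: 0% = tunicamycin plus vehicle and 100% = wells without tunicamycin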
XBP1 UPR activ: activators of adaptive XBP1 UPR arm, primary screen, cell-based, CHO-XBP1 luciferase reporter, luminescence, uHTS. IRE1-XBP1 UPR activation; percent of tunicamycin response, DMSO as zero. activation, % at 20 µM. 330,000 compounds, 0.33% hits;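 active means versus positive control, 20 µM dose yields 30% or more activation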;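 further: 100% = tunicamycin at 10 µg/mL and 0% = DMSO only wells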
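Material: IRE1-XBP1 luciferase reporter CHO line / Quantity: one thousand reporter cells per well / Buffer or medium: F12 with 10% serum / Compound: 20 µM single concentration, DMSO 1% / Times: 6 h treatment, 37 °C / Detection: Steady-Glo luciferase glow luminescence, 10 min after reagent addition / Benchmarks: tunicamycin high, DMSO low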
CHOP UPR activ: activators of apoptotic CHOP UPR arm, primary screen, cell-based, CHO-CHOP luciferase reporter, luminescence, uHTS. AID 449763, 2010. 330,000 compounds, 0.34% hits. UPR activation; percent of tunicamycin response over DMSO baseline. activation, % at 10 µM;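 active means at 10 µM dose, activation of 40% or more, normalized to positive control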;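 further: 100% = tunicamycin at 10 µg/mL and 0% = DMSO alone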
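Assay system: CHO-CHOP cells, stable luciferase reporter of PERK-eIF2a-CHOP signalling / Buffer or medium: F12 plus 10% serum / Compound dosing: one dose, 10 µM in 0.5% DMSO / Times: 6 h compound treatment, 37 °C / Technique: luciferase luminescence / Read-out: % reporter activation, DMSO baseline versus tunicamycin full activation / Benchmarks: tunicamycin and DMSO controls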
The depositor's hits bear a star; x = no result given.

SMILES	TLR4-MyD88 BLA	NOD2 RIPK2 PPI	TLR9-MyD88 inh	CHOP inh	XBP1 UPR activ	CHOP UPR activ
C[C@@H]1CN([C@@H](C)CO)C(=O)CCCn2nncc2CO[C@H]1CN(C)C(=O)Cc1ccccc1	x	-2	7	x	x	x
CC1(C(=O)NCCc2c[nH]c3ccccc23)CCN1Cc1ccccc1OC(F)F (configuration not stated)	x	3	x	x	x	x
COc1ccc(C2=C/C(=C\c3ccc(OC(C)=O)cc3)C(=O)O2)cc1	-4	-10	-2	4	-1	1
O=C(Nc1ccc(OCC(F)(F)C(F)F)c(C(F)(F)F)c1)c1ccccc1O	-12	0	-11	108*	6	16
N/C(=N\OC(=O)c1ccc(Cl)cc1Cl)c1ccccn1	-24	13	5	79*	-6	-11
CC(=O)c1cccc(NC(=O)C(C)Sc2nnc3ccccn23)c1 (configuration not stated)	x	13	-2	x	x	x
Cc1cc(Cl)c(S(=O)(=O)N2CCSCC2)cc1OCC(=O)NC1CCCCC1	6	3	5	69	-2	-1
COc1ccc(/C=C2/SC(=S)N(n3c(C)ccc3C)C2=O)cc1	3	-7	-1	90*	-3	1
CC1(C(=O)Nc2ccc(Cl)c(Cl)c2)CCN1C(=O)CC1CCCC1 (configuration not stated)	x	6	x	x	x	x
N#Cc1cccc(N2[C@@H](Cc3cc4ccccc4n3Cc3ccccc3)COC[C@H]2Cc2ccc3ccccc3c2)c1	x	-9	0	x	x	x
CC(C)(C)OC(=O)N[C@H](Cc1ccccc1)C(=O)N1CCC[C@@H]1C(=O)O	x	7	4	x	-1	2
COc1cc(CN2CCCC(CCC(=O)NCc3ccc(C)o3)C2)cc2c1OCO2 (configuration not stated)	6	-2	1	86*	0	4
CCOC(=O)Cn1nc(-c2ccccc2)c2cnc3ccc(C)cc3c21	7	-3	8	73*	1	3
COc1cc(C(=O)NCCSc2ccc(Cl)cc2)cc(OC)c1OC	x	-8	4	x	-2	-1
CCOC(=O)c1cnc2ccc(OCC)cc2c1NCc1ccccc1OC	3	-8	-14	82*	0	2
O=C(NCCN1C(=O)S/C(=C\c2ccc(Cl)c(Cl)c2)C1=O)c1cnccn1	5	-1	-4	50	3	0
CCCCCCN1C[C@@H](O)[C@H](n2cc(COC(=O)c3ccccc3)nn2)C[C@@H]1c1ccc(OC)cc1	x	4	0	x	x	x
O=C(c1ccccc1)c1ccc(OCCn2cnc3ccccc3c2=O)cc1	-9	0	-7	22	-3	-1
Cc1cc(NS(=O)(=O)c2ccc(NC(=O)C(c3ccccc3)c3ccccc3)cc2)no1	-3	-6	-5	91*	2	0
CCOC(=O)C1=C(C)N=C2SC(C)C(=O)N2C1c1cccc(F)c1 (configuration not stated)	-3	-2	-2	47	-2	-2
COc1ccccc1-c1c(C)nn2c(N3CCOCC3)cc(C)nc12	x	-11	2	x	-1	0
COc1ccc(NC(=O)C2Cc3c(-c4cccc(C(C)=O)c4)ccnc3O2)cn1 (configuration not stated)	x	5	x	x	x	x
O=C(N/N=C\c1ccccn1)C1COc2cc3ccccc3cc2O1 (configuration not stated)	19	-3	-9	72*	-1	-4
OCCN=C1CCCc2c1[nH]c1ccc(Br)cc21	-9	-13	-2	72*	2	-1
CCOc1ccccc1-c1nc(-c2cc3ccc(C)cc3[nH]c2=O)no1	-3	-3	11	72*	6	-1
